NOD2-RIPK2 inh = blocks binding of human NOD2 to RIPK2; inhibition, % at 4.98 µM; CHO BLA complementation NOD2-RIPK2, CCF4 ratio; O43353; hit rate 0.38% among 360,000; in the data active means inhibition above about 21%;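 further: 0% = vehicle only and 100% = reference blocker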
TLR9-MyD88 inh = TLR9-MyD88 interaction inhibition; Q9NR96+Q99836; CHO BLA complementation TLR9-MyD88, CCF4 FRET ratio; inhibition, % at 4.98 µM; hit rate 0.21% among 340,000;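 active means inhibition above the mean over all tested compounds plus 3 SD, cut at about 21% in these data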;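 further: 0% = DMSO only wells and 100% = clavulanate BLA inhibitor control wells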
SR-BI HDL uptake = mouse SR-BI HDL lipid transfer inhibition | inhibition, % at 12.5 µM | Q61009 | ldlA[mSR-BI] CHO cells, DiI-HDL uptake fluorescence, 3 h | hit rate 0.96% among 320,000 | AID 488896;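 active means mean replicate inhibition of at least 70% and a set share of replicates each scoring 70 or more; inconclusive means meets just one of the two criteria; inactive means fails both criteria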;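 further: 0% = median of neutral control wells and 100% = median of positive control wells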
TLR4-MyD88 BLA = blocks binding of human TLR4 to MyD88 | AID 861 | inhibition, % at 8.4 µM | HeLa CL3-4 TLR4/MyD88 BLA complementation, FRET ratio | O00206+Q99836 | hit rate 0.18% among 200,000; in the data active means inhibition above about 25%;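 further: 0% = vehicle and 100% = reference inhibitor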
Target sequence (O00206 whole entry, looked up): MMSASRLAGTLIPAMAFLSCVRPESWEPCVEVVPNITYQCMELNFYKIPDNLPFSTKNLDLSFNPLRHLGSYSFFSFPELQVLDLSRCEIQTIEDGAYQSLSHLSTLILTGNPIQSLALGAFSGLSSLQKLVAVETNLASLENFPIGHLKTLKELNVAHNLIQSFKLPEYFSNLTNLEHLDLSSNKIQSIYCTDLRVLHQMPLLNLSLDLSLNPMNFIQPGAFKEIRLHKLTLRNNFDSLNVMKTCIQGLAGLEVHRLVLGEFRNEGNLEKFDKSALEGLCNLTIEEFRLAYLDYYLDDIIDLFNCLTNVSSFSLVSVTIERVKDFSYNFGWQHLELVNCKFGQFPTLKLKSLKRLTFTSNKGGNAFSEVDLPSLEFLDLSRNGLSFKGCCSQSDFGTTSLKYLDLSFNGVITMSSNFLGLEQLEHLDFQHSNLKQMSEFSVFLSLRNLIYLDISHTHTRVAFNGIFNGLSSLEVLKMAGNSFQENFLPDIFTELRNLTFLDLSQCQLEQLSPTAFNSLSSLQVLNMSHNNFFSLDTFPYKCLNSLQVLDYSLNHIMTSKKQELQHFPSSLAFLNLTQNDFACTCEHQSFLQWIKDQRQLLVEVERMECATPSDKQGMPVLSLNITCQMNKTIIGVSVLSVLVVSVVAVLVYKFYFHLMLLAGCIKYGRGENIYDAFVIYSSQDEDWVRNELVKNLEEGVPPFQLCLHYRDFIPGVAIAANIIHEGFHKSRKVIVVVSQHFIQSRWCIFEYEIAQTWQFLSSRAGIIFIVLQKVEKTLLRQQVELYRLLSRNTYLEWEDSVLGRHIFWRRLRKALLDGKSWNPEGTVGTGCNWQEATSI
Target sequence (Q99836 whole entry, looked up): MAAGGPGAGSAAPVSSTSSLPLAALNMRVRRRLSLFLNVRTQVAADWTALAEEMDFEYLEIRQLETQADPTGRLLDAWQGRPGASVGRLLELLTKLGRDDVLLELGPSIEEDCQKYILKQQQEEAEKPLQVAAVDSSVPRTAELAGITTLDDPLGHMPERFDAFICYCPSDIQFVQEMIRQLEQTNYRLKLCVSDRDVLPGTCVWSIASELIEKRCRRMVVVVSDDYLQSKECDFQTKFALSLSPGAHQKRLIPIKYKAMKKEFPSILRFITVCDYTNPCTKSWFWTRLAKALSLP
Hep lipid drop = hepatic lipid droplet formation modulation | AID 1656 | AML12 mouse hepatocytes, oleate lipid droplets, BODIPY imaging | inhibition, % at 6.5 µM | hit rate 0.4% among 240,000;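 active means lipid droplet intensity inhibited by at least 50%, with more than 500 cells counted; inconclusive means wells with under 300 cells, treated as cytotoxic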
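Technique: fluorescence imaging, 20x objective, two fields per well / Assay system: AML12 hepatocytes (mouse) / Measure: % inhibition of lipid droplet signal / Doses: 6.5 µM single-point dosing / Incubation: overnight exposure / Reagent: 100 µM oleic acid challenge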
SR-BI uptake up = activators of SR-BI mediated HDL lipid uptake. CHO ldlA[mSR-BI] cells, DiI-HDL uptake fluorescence, 3 h; 100 = double the neutral-control signal. activation, % at 12.5 µM. hit rate 0.096% among 320,000;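 active means mean replicate activation of at least 60% and every replicate at or above 60%; inconclusive means mean or all-replicate condition met, but not both; inactive means mean below 60% and not all replicates reaching 60%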;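 further: 0% = median plate neutral-control signal and 100% = twice that signal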
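Assay system: LDL receptor-deficient CHO ldlA cells overexpressing murine SR-BI / Medium: BSA-supplemented, HEPES-buffered Ham's F12, pH 7.4 / Probe or stimulus: DiI-labelled HDL at 10 µg/mL final / Timing: compound with DiI-HDL co-incubation, 3 h at 37 °C / Technique: bottom-read cell fluorescence after medium removal, ex 550/em 595 nm / Measure: HDL uptake via cellular fluorescence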
DiI quench = quenches DiI-HDL fluorescence, an SR-BI assay artifact; AC50, µM (top dose mostly 35 µM), without a hit: at the top dose activity change, negative = quenching; AID 540326; shares compounds with SR-BI HDL uptake; cell-free DiI-HDL fluorescence quenching, 30 min; hit rate 20% among 470;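 active means quenching, a falling signal, with AC50 below a set limit tied to the top valid dose, actives reach about 32 µM in these data; inconclusive means no clear call, values can overlap the other calls; inactive means rising signal, and the rest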
Starred values were filed as active, the others as inactive; ? = inconclusive; . = no result given. Sampled rows, rich in hits. Any-hit rate of the full collection: about 1.6%.

SMILES | NOD2-RIPK2 inh | TLR9-MyD88 inh | SR-BI HDL uptake | TLR4-MyD88 BLA | Hep lipid drop | SR-BI uptake up | DiI quench
C=CCN1C(=O)c2ccc(C(=O)N3CCN(S(=O)(=O)c4cccc(F)c4)CC3)cc2C1=O | 4 | 1 | -13 | . | . | 13 | .
COC(=O)c1ccc(NC(=O)CN2CCC(NC(=O)c3ccccc3F)CC2)cc1 | -4 | 3 | . | . | . | . | .
Cc1ccc(NC(=O)c2cc(-c3cccs3)nc3ccccc23)nc1 | -9 | -12 | . | . | -11 | . | .
O=S(=O)(c1ccccc1)c1cnc(-c2ccccc2)nc1N1CCCCC1 | 0 | 10 | ? | -1 | -27 | -70 | -1%
COc1cc2c(C#CCCCO)c(-c3ccsc3)oc(=O)c2cc1OC | -9 | -4 | ? | . | . | -73 | -3%
Fc1ccc(-c2cc(-c3cccs3)cc(-c3ccccc3)n2)cc1 | -12 | -7 | 83* | . | -46 | -83 | 0%
Cc1cc2oc(=O)cc(-c3ccccc3)c2c(C)c1-c1ccc(C(F)(F)F)cc1 | 8 | 4 | ? | . | . | -74 | -4%
CCOc1ccccc1COC(=O)c1cccc(-n2cnnn2)c1 | 5 | 0 | 72* | 1 | . | -72 | 1%
CCn1c(COc2c(C)cccc2C)nnc1SCC(=O)N1CCN(c2ccccc2)CC1 | 4 | 7 | 79* | 3 | . | -79 | -3%
CCC(C)c1ccccc1N1CC(C(=O)N2CCN(S(=O)(=O)c3cccc([N+](=O)[O-])c3)CC2)CC1=O (stereo unspecified) | -6 | 3 | 10 | . | . | -10 | -14%
Cc1ccsc1CN(C(=O)c1ccccc1)C1CCS(=O)(=O)C1 (stereo unspecified) | -8 | -2 | 0 | . | 8 | 0 | .
O=C(NNCc1ccccc1)c1ccccn1 | -14 | -2 | -11 | . | . | 11 | .
Cc1c(OCC(=O)N(C)c2ccccc2)ccc2c3c(c(=O)oc12)CCC3 | 7 | -6 | . | . | 22 | . | .
Cc1ccc(NC(=O)c2cc(-c3ccco3)nc3ccccc23)cc1S(=O)(=O)N1CCOCC1 | -10 | -7 | 102* | -8 | 6 | -102 | 0%
CN(C)c1ccc(-n2cc3c(=O)n(C)c(=O)n(C)c3c2)cc1 | -13 | -10 | 15 | -2 | . | -15 | .
CC(=O)NCCC1CCN(C(=O)c2cc(COc3ccc(C)nc3)on2)CC1 | 2 | -6 | 76* | . | -4 | -76 | -6%
O=C(COc1ccc(S(=O)(=O)N2CCOCC2)cc1)N1CCc2ccccc2C1 | -8 | 4 | 4 | . | 9 | -4 | .
COC(=O)[C@@]12C[C@@H](CC(=O)NCc3cccc4ccccc34)C(=O)N(CCc3ccc(OC)c(OC)c3)C1=CCC(C)(C)C2 | -3 | . | . | . | . | . | .
C=C(C)c1cccc(C(C)(C)NC(=O)N(Cc2ccccc2)Cc2ccco2)c1 | 8 | 2 | -10 | 3 | 16 | 10 | .
Cc1ccc(C)c(N2CCN(CCCNC(=O)Cn3c(=O)c4cccn4c4cccnc43)CC2)c1 | -1 | -1 | ? | . | -18 | -70 | -3%
Cc1ccccc1C(=O)N1CCc2cc(-c3nc(NC(=O)Cc4ccc5c(c4)OCO5)sc3C)ccc21 | -7 | -4 | 66 | 2 | 41 | -66 | -2%
COc1cccc(CNC(=O)CSc2ccc(-c3cccs3)nn2)c1 | -10 | -8 | 12 | -8 | 7 | -12 | .
CCCCc1nnc(NC(=O)c2ccc(OCc3c(C)noc3C)cc2)s1 | -5 | -1 | 75* | . | . | -75 | 3%
COc1ccc([C@H]2/C=C\CN(S(=O)(=O)c3ccc4ccccc4c3)[C@@H](C)C(=O)N2Cc2ccc(F)cc2)cc1 | 1 | 1 | 72* | . | . | -72 | -1%
COc1ccc(C(=O)Nc2c(C(C)(C)C)nn(C)c2C(C)(C)C)cc1 | -6 | -3 | -9 | . | 5 | 9 | .
SMILES | NOD2-RIPK2 inh | TLR9-MyD88 inh | SR-BI HDL uptake | TLR4-MyD88 BLA | Hep lipid drop | SR-BI uptake up | DiI quench
O=C(C[C@H]1C/C=C\CCC(=O)OC[C@H]2CCCN2C1=O)NCCO | -2 | -6 | -11 | . | . | 11 | 2%
CCOc1ccccc1/C=C/c1onc(C)c1S(=O)(=O)N1CCC(C(=O)NC(C)(C)C)CC1 | 5 | 5 | 84* | . | -27 | -84 | 4%
COc1cc(OC)cc(C(=O)N[C@H](C(=O)OCC(=O)c2ccc3c(c2)NC(=O)CO3)C(C)C)c1 | 1 | 0 | -16 | -7 | 12 | 16 | 6%
O=S(=O)(Nc1ncccc1O)c1ccc(Cl)cc1 | 7 | 2 | -25 | 0 | 2 | 25 | .
COc1ccc(C(C#N)=C2C=C(Cl)C(=NO)C=C2Cl)cc1 | 2 | 5 | . | . | . | . | .
COc1ccc(CC(=O)Nc2ccc(S(=O)(=O)N3CCC(C)CC3)cc2)c(OC)c1 | 3 | 7 | 3 | . | . | -3 | .
O=C(NNC(=O)c1ccccc1O)c1ccc(S(=O)(=O)Nc2ccccc2)cc1 | -7 | 0 | 113* | . | . | -113 | 0.4µM*
CCc1nc2c(OCCOC)cccn2c1N(C)C(=O)c1ccco1 | -7 | . | . | . | . | . | .
Cc1nc2c(OCc3ccc(Cl)cc3)cccn2c1N(C)C(=O)CCC1CCCC1 | -4 | . | . | . | . | . | .
COC(=O)/C=C/c1ccc2c(c1)S(=O)(=O)N(c1cccc(OC)c1)[C@H]2CC(=O)OC | -18 | -7 | 87* | . | . | -87 | -5%
C/C(CCc1oc2ccccc2c1-c1ccc(C)o1)=N/O | 11 | -6 | 33 | 10 | -32 | -33 | .
O=C1c2c([N+](=O)[O-])cc([N+](=O)[O-])cc2S(=O)N1Cc1ccccc1 (stereo unspecified) | 6 | -1 | -14 | 2 | 15 | 14 | .
CC(C)NC(=O)c1ccc2sc([C@@H]3O[C@H](CO)[C@H](O)[C@H](O)[C@H]3O)nc2c1 | -7 | . | . | . | . | . | .
Cc1ccc(-c2nnc(N3CCC(C)CC3)c3ccccc23)cc1C | 8 | -6 | 92* | -1 | 10 | -92 | 3%
Cc1cc(C(=O)C(C)OC(=O)C2=NNC(=O)CC2)c(C)n1-c1ccc(OC(F)F)cc1 (stereo unspecified) | -1 | 1 | 82* | -1 | 1 | -82 | -2%
N#Cc1ccc(C#Cc2ccc3oc4ccccc4c(=O)c3c2)cc1 | -1 | 4 | -16 | . | . | 16 | .
CC(=O)OCC(=O)Nc1ccccc1C | 6 | 6 | -6 | -2 | -23 | 6 | .
CC1(C)Cc2c(cnn2-c2ccc(F)cc2)C(NC(=O)C2=NNC(=O)CC2)C1 (stereo unspecified) | 5 | -8 | 15 | . | 0 | -15 | .
